Key:
[1] = Drug level in human BJ cells at 10 umol/L measured per 5 x 10^5 cells after 3 hrs by UPLC-MS/MS analysis; type: ADME, cell-based; conditions: 10 µM
Hepatitis C virus [2] = assay: Anti-HCV activity against Hepatitis C virus genotype 2a infected in human Huh7 replicon cells after 96 hrs by luciferase reporter gene assay; type: functional, cell-based, Hepacivirus hominis; conditions: Huh-7, 96 h
CCRF-CEM [3] = assay: Inhibition of RNA synthesis in human CCRF-CEM cells assessed as decrease in BrU incorporation by measuring synthesized RNA levels at 5 times IC50 after 24 hrs by propidium iodide staining-based flow cytometric method (reference value: 53.09%); type: functional
CCRF-CEM [4] = assay: Induction of apoptosis in human CCRF-CEM cells assessed as accumulation at subG1 phase at 5 times IC50 after 24 hrs by propidium iodide staining-based flow cytometric analysis (reference value: 2.32%); type: functional
CCRF-CEM [5] = assay: Inhibition of DNA synthesis in human CCRF-CEM cells assessed as decrease in BrdU incorporation by measuring synthesized DNA levels at IC50 after 24 hrs by propidium iodide staining-based flow cytometric analysis (reference value: 52.66%); type: functional
CCRF-CEM [6] = assay: Cytotoxicity against human CCRF-CEM cells assessed as cell growth inhibition after 72 hrs by MTS assay
[7] = Drug level in human HCT116 cells at 1 umol/L measured per 5 x 10^5 cells after 3 hrs by UPLC-MS/MS analysis; type: ADME, cell-based; conditions: hct-116, 3 h, 1 µM
[8] = Drug level in human HCT116 cells at 1 umol/L measured per 5 x 10^5 cells after 1 hr by UPLC-MS/MS analysis; type: ADME, cell-based; conditions: hct-116, 1 h, 1 µM
CCRF-CEM [9] = assay: Inhibition of RNA synthesis in human CCRF-CEM cells assessed as decrease in BrU incorporation by measuring synthesized RNA levels at IC50 after 24 hrs by propidium iodide staining-based flow cytometric method (reference value: 53.09%); type: functional
HCT-116 [10] = assay: Cytotoxicity against p53 deficient human HCT116 cells assessed as cell growth inhibition after 72 hrs by MTS assay; type: functional, cell-based; conditions: HCT-116, 72 h
In short: (§1)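 Cells were exposed to compound for 3 days, then stained with MTS as a quantitative metabolic read-out. IC50 is the concentration that inhibits cell growth by 50%.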

CCRF-CEM [11] = assay: Cell cycle arrest in human CCRF-CEM cells assessed as accumulation at G2/M phase at IC50 after 24 hrs by propidium iodide staining-based flow cytometric analysis (reference value: 14.70%); type: functional
HCT-116 [12] = assay: Cytotoxicity against human HCT116 cells assessed as cell growth inhibition after 72 hrs by MTS assay; type: functional, cell-based; conditions: HCT-116, 72 h; in short: as §1
CCRF-CEM [13] = assay: Inhibition of DNA synthesis in human CCRF-CEM cells assessed as decrease in BrdU incorporation by measuring synthesized DNA levels at 5 times IC50 after 24 hrs by propidium iodide staining-based flow cytometric analysis (reference value: 52.66%); type: functional
HepG2 = assay: Cytotoxicity against human HepG2 cells assessed as reduction in cell viability after 72 hrs by XTT assay; type: functional, cell-based; conditions: HepG2, 72 h
In short: (§2)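 Cells were incubated with compound for 3 days. Viability was then measured with the XTT tetrazolium assay.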

[14] = Cytotoxicity against human K562-TAX cells assessed as cell growth inhibition after 72 hrs by MTS assay; type: functional, cell-based; in short: as §1
[15] = Drug level in human HCT116 cells at 10 umol/L measured per 5 x 10^5 cells after 1 hr by UPLC-MS/MS analysis; type: ADME, cell-based; conditions: hct-116, 1 h, 10 µM
HeLa S3 = assay: Cytotoxicity against human HeLaS3 cells assessed as reduction in cell viability after 72 hrs by XTT assay; type: functional, cell-based; conditions: HeLa S3, 72 h; in short: as §2
[16] = Cytotoxicity against human HuH7 cells; type: cell-based, Huh-7
CCRF-CEM [17] = assay: Cell cycle arrest in human CCRF-CEM cells assessed as accumulation at G0/G1 phase at IC50 after 24 hrs by propidium iodide staining-based flow cytometric analysis (reference value: 41.11%); type: functional
MRC5 = assay: Cytotoxicity against human MRC5 cells assessed as cell growth inhibition after 72 hrs by MTS assay; type: cell-based; conditions: MRC5, 72 h; in short: as §1
CCRF-CEM [18] = assay: Inhibition of mitosis in human CCRF-CEM cells assessed as pH3Ser10 positive cells at 5 times IC50 after 24 hrs by flow cytometric analysis (reference value: 1.74%); type: functional
BJ = assay: Cytotoxicity against human BJ cells assessed as cell growth inhibition after 72 hrs by MTS assay; type: cell-based; in short: as §1
CCRF-CEM [19] = assay: Inhibition of mitosis in human CCRF-CEM cells assessed as pH3Ser10 positive cells after 24 hrs by flow cytometric analysis; type: functional, cell-based
CCRF-CEM [20] = assay: Cell cycle arrest in human CCRF-CEM cells assessed as accumulation at S phase at IC50 after 24 hrs by propidium iodide staining-based flow cytometric analysis (reference value: 44.20%); type: functional
A549 = assay: Cytotoxicity against human A549 cells assessed as cell growth inhibition after 72 hrs by MTS assay; type: functional, cell-based; conditions: A549, 72 h; in short: as §1
[21] = Drug level in human BJ cells at 10 umol/L measured per 5 x 10^5 cells after 1 hr by UPLC-MS/MS analysis; type: ADME, cell-based; conditions: 10 µM
[22] = Drug level in human BJ cells at 1 umol/L measured per 5 x 10^5 cells after 3 hrs by UPLC-MS/MS analysis; type: ADME, cell-based; conditions: 1 µM
CCRF-CEM [23] = assay: Cell cycle arrest in human CCRF-CEM cells assessed as accumulation at G0/G1 phase at 5 times IC50 after 24 hrs by propidium iodide staining-based flow cytometric analysis (reference value: 41.11%); type: functional
[24] = Drug level in human HCT116 cells at 10 umol/L measured per 5 x 10^5 cells after 3 hrs by UPLC-MS/MS analysis; type: ADME, cell-based; conditions: hct-116, 3 h, 10 µM
K562 = assay: Cytotoxicity against human K562 cells assessed as cell growth inhibition after 72 hrs by MTS assay; type: functional, cell-based; conditions: K562, 72 h; in short: as §1
U2OS = assay: Cytotoxicity against human U2OS cells assessed as cell growth inhibition after 72 hrs by MTS assay; type: functional, cell-based
CCRF-CEM [25] = assay: Inhibition of mitosis in human CCRF-CEM cells assessed as pH3Ser10 positive cells at IC50 after 24 hrs by flow cytometric analysis (reference value: 1.74%); type: functional
CCRF-CEM [26] = assay: Cell cycle arrest in human CCRF-CEM cells assessed as accumulation at S phase at 5 times IC50 after 24 hrs by propidium iodide staining-based flow cytometric analysis (reference value: 44.20%); type: functional
CCRF-CEM [27] = assay: Cell cycle arrest in human CCRF-CEM cells assessed as accumulation at G2/M phase at 5 times IC50 after 24 hrs by propidium iodide staining-based flow cytometric analysis (reference value: 14.70%); type: functional
HL-60 = assay: Cytotoxicity against human HL60 cells assessed as reduction in cell viability after 72 hrs by XTT assay; type: functional, cell-based; conditions: HL-60, 72 h; in short: as §2
[28] = Cytotoxicity against mrp-1/mdr-1 overexpressing human CEM-DNR-bulk cells assessed as cell growth inhibition after 72 hrs by MTS assay; type: functional, cell-based
In short: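 Cells were exposed to compound for 3 days, then stained with MTS as a quantitative metabolic read-out.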

Hepatitis C virus [29] = assay: Anti-HCV activity against Hepatitis C virus genotype 1b infected in human Huh7 replicon cells after 96 hrs by luciferase reporter gene assay; type: functional, cell-based, Hepacivirus hominis; conditions: Huh-7, 96 h
CCRF-CEM [30] = assay: Induction of apoptosis in human CCRF-CEM cells assessed as accumulation at subG1 phase at IC50 after 24 hrs by propidium iodide staining-based flow cytometric analysis (reference value: 2.32%); type: functional
[31] = Drug level in human BJ cells at 1 umol/L measured per 5 x 10^5 cells after 1 hr by UPLC-MS/MS analysis; type: ADME, cell-based; conditions: 1 µM

Structure (SMILES): CSc1ncnc2c1c1ccsc1n2[C@@H]1O[C@H](CO)[C@@H](O)[C@H]1O
- Drug uptake [1]: 633.7 pmol
- EC50 (Hepatitis C virus [2]): 800 nM
- BrU+ cells (%) (CCRF-CEM [3]): 23.92%
- Activity (CCRF-CEM [4]): 3.53%
- BrdU+ cells (%) (CCRF-CEM [5]): 52.99%
- IC50 (CCRF-CEM [6]): 200 nM
- Drug uptake [7]: 293.6 pmol
- Drug uptake [8]: 278.5 pmol
- BrU+ cells (%) (CCRF-CEM [9]): 37.25%
- IC50 (HCT-116 [10]): 270 nM
- Activity (CCRF-CEM [11]): 11.83%
- IC50 (HCT-116 [12]): 200 nM
- BrdU+ cells (%) (CCRF-CEM [13]): 56.64%
- IC50 (HepG2): 680 nM
- IC50 [14]: > 50000 nM
- Drug uptake [15]: 320.7 pmol
- IC50 (HeLa S3): 300 nM
- CC50 [16]: > 44400 nM
- Activity (CCRF-CEM [17]): 40.36%
- IC50 (MRC5): 46000 nM
- pH3Ser10+ cells (%) (CCRF-CEM [18]): 1.13%
- IC50 (BJ): 6900 nM
- Activity (CCRF-CEM [19]): Dose-dependent effect
- Activity (CCRF-CEM [20]): 47.81%
- IC50 (A549): 800 nM
- Drug uptake [21]: 331.6 pmol
- Drug uptake [22]: 253.6 pmol
- Activity (CCRF-CEM [23]): 33.16%
- Drug uptake [24]: 444 pmol
- IC50 (K562): 510 nM
- IC50 (U2OS): 350 nM
- pH3Ser10+ cells (%) (CCRF-CEM [25]): 1.36%
- Activity (CCRF-CEM [26]): 53.26%
- Activity (CCRF-CEM [27]): 13.58%
- IC50 (HL-60): 860 nM
- IC50 [28]: > 50000 nM
- EC50 (Hepatitis C virus [29]): 130 nM
- Activity (CCRF-CEM [30]): 2.79%

Structure (SMILES): CSc1ncnc2c1c1sccc1n2[C@@H]1O[C@H](CO)[C@@H](O)[C@H]1O
- Drug uptake [1]: 3161.5 pmol
- EC50 (Hepatitis C virus [2]): 340 nM
- BrU+ cells (%) (CCRF-CEM [3]): 0.16%
- Activity (CCRF-CEM [4]): 18.15%
- BrdU+ cells (%) (CCRF-CEM [5]): 51.67%
- IC50 (CCRF-CEM [6]): 27 nM
- Drug uptake [7]: 602.8 pmol
- Drug uptake [8]: 105.4 pmol
- BrU+ cells (%) (CCRF-CEM [9]): 1.46%
- IC50 (HCT-116 [10]): 90 nM
- Activity (CCRF-CEM [11]): 21.65%
- IC50 (HCT-116 [12]): 50 nM
- BrdU+ cells (%) (CCRF-CEM [13]): 51.49%
- IC50 (HepG2): 360 nM
- IC50 [14]: 2200 nM
- Drug uptake [15]: 525.5 pmol
- IC50 (HeLa S3): 720 nM
- CC50 [16]: > 44400 nM
- Activity (CCRF-CEM [17]): 44.14%
- IC50 (MRC5): 9010 nM
- pH3Ser10+ cells (%) (CCRF-CEM [18]): 1.03%
- IC50 (BJ): 1250 nM
- Activity (CCRF-CEM [19]): Dose-dependent effect
- Activity (CCRF-CEM [20]): 34.12%
- IC50 (A549): 660 nM
- Drug uptake [21]: 2298.3 pmol
- Drug uptake [22]: 1750.5 pmol
- Activity (CCRF-CEM [23]): 41.28%
- Drug uptake [24]: 1299 pmol
- IC50 (K562): 350 nM
- IC50 (U2OS): 460 nM
- pH3Ser10+ cells (%) (CCRF-CEM [25]): 1.92%
- Drug uptake [31]: 711.7 pmol
- Activity (CCRF-CEM [26]): 38.11%
- Activity (CCRF-CEM [27]): 20.61%
- IC50 (HL-60): 510 nM
- IC50 [28]: 1460 nM
- EC50 (Hepatitis C virus [29]): 470 nM
- Activity (CCRF-CEM [30]): 10.83%
